Bioassay records from PubChem.
Shown are actives, neighbours in structure and some others; about 3.7% of the full set was active somewhere.
hERG rescue: hERG rescue from dofetilide block, primary screen, cell-based, CHO-hERG, FluxOR thallium flux, dofetilide IC70; Voltage-gated inwardly rectifying potassium channel KCNH2 (Homo sapiens), Q12809; dofetilide IC70 present; activation (rescue from dofetilide block), less the hit threshold, % at 10 µM; 0.51% of 310,000 active; AID 1511, 2009;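 active means activation above the mean of controls blocked by dofetilide plus 5 SD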;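 further: thallium influx through hERG after potassium depolarization seen as dye fluorescence rise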
KCNQ1 inh: inhibitors of human KCNQ1 channel, primary screen, cell-based, thallium flux, high-throughput; CHO-K1 KCNQ1, FluxOR thallium flux fluorescence; active compounds read high; B-score at 10 µM; 1.3% of 310,000 active; Potassium voltage-gated channel subfamily KQT member 1 (Homo sapiens), P51787; AID 2642, 2010;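 active means compounds whose thallium flux B-score, printed positive for inhibition, exceeds three library SD while starting fluorescence stays within three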;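 further: channel opened by potassium depolarization with thallium stimulus after 20 min compound exposure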
Target sequence (P51787 whole entry, looked up): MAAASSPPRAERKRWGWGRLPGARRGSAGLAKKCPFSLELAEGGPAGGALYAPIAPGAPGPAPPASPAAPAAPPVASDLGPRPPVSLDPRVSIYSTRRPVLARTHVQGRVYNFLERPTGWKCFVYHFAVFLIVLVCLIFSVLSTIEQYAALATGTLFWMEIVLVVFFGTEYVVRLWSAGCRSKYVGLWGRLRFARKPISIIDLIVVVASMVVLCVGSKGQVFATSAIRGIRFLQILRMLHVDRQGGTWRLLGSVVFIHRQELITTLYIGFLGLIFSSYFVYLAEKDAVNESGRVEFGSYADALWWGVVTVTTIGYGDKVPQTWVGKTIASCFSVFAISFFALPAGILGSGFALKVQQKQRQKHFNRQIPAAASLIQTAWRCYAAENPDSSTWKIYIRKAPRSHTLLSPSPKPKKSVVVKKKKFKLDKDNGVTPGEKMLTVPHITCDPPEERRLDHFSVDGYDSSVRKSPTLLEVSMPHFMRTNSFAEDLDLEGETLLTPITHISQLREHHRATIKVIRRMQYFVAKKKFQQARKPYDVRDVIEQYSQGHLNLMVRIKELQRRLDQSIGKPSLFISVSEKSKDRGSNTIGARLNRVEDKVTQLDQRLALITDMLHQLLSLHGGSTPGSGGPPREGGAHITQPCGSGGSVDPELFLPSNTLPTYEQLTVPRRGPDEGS
KCNK9 inh: KCNK9 potassium channel inhibitors, primary screen, HEK293 cells, thallium flux; B-score at 10 µM; FluxOR thallium flux fluorescence; active compounds read low; Potassium channel subfamily K member 9 (Homo sapiens), Q9NPC2; 1.2% of 310,000 active;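 active means ratio B-score over 3 SD below the library mean, with starting fluorescence within 5 SD of its mean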;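 further: negative B-score means less thallium flux so channel inhibition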
KCNQ1 pot: potentiators or activators of KCNQ1 channel, primary screen, cell-based, thallium flux, high-throughput; Potassium voltage-gated channel subfamily KQT member 1 (Homo sapiens), P51787; CHO-K1 KCNQ1, thallium flux FluxOR fluorescence; active compounds read high; B-score at 10 µM; 0.35% of 310,000 active;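 active means fluorescence ratio B-score, a plate-corrected score, at least three library SD, with initial intensity B-score within 5 SD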
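System: CHO-K1 cells stably expressing KCNQ1 / Medium: assay buffer for compound exposure, DMSO matched across wells / Reagent: thallium- and potassium-containing depolarizing buffer / Compound: one concentration, matched DMSO / Incubation: 20 min compound pretreatment at room temperature / Measured by: kinetic FluxOR fluorescence, 10 s baseline plus 110 s post-stimulus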
KCNK3 inh: human KCNK3 channel inhibitors, primary screen, CHO cells, FluxOR thallium flux, B-score; Potassium channel subfamily K member 3 (Homo sapiens), O14649; FluxOR fluorescence; active compounds read low; B-score at 10 µM; 0.84% of 340,000 active; AID 602410, 2012;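 active means B-score under library mean minus 4 SD, starting fluorescence ratio at most library mean plus 5 SD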;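 further: more negative B-score means stronger inhibition of thallium flux through KCNK3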
Kir21 block: inhibitors of mouse Kir2.1 inward-rectifier potassium channel; HEK293-Kir2.1, FluxOR thallium flux fluorescence; active compounds read low; B-score at 10 µM; AID 1672, 2009; 0.85% of 310,000 active; Inward rectifier potassium channel 2 (Mus musculus), P35561;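 active means fluorescence ratio B-score at or below minus 3 SD of library scores, with starting-brightness B-score within 2 SD, cut at about -4.2 in these data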;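 further: channel flux triggered by added potassium and thallium sulfate stimulus; B-score of peak minus minimum fluorescence over baseline after thallium stimulus; more negative B-score means stronger Kir2.1 block with less thallium influx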
Numbers without * were called inactive; i = inactive; / = no result given.

SMILES	hERG rescue	KCNQ1 inh	KCNK9 inh	KCNQ1 pot	KCNK3 inh	Kir21 block
CN1CCN(Cc2cccc(Oc3ccccc3)c2)CC1	-10	i	i	i	i	-0.38
CC(=O)Nc1ccc(S(=O)(=O)Nc2nc3ccccc3s2)cc1	-10	i	i	i	i	-1.4
CCc1ccc(/C=C2/C(=O)N(c3ccccc3)C(=S)N2CC(=O)OC)s1	-4	i	i	i	i	-0.45
Cc1ccc(/C=C/c2ccc(N(C)C)cc2)[n+](C)c1	-29	9*	i	i	i	-5.5
O=C(Nc1ccc2c(c1)OCO2)c1n[nH]c(=O)c2ccccc12	-12	i	i	i	i	-0.08
COC(=O)C(Cc1ccccc1)NC(=O)CNC(=O)c1ccc(Br)cc1 (stereo not drawn)	-5	i	-7.1*	i	i	-0.22
O=C(Nc1ccccc1F)Nc1ccccc1OC(F)F	-8	i	i	i	i	0.79
Cc1[nH]c(=S)sc1Cc1ccc(F)cc1	2	i	i	9*	i	0.86
CC(=O)c1ccc2c(c1)c(C#N)c1ccccc1[n+]2[O-]	-23	11*	i	i	i	-4.2
COc1ccc(N(Cc2cc3ccccc3[nH]c2=O)S(=O)(=O)c2ccc(OC)cc2)cc1	-10	i	-7.2*	i	i	0.62
CN(C)CCN1C(=O)C(=O)/C(=C(/O)c2ccc(S(=O)(=O)N3CCOCC3)cc2)C1c1ccc(F)cc1 (stereo not drawn)	-9	i	i	i	i	-0.73
CCOC(=O)C(=CNc1cccnc1Oc1ccc(C)c2c1CCC2)C(=O)OCC	-8	i	-7.2*	i	i	-2.1
COc1ccc(/C=C/c2cc(-c3ccc(C)cc3)o[n+]2C)cc1	-28	9*	i	i	i	-0.48
CC1COCC(C)N1C1=C(Cl)C(=O)c2ccccc2C1=O (stereo not drawn)	/	/	/	/	-10*	/
CC(C)c1cc(Br)ccc1OCCCN1C(=O)NC(C)(C)C1=O	-17	i	i	i	i	-6.8*
Clc1ccc(CN2CCC(c3nc4ccc(Cl)cc4[nH]3)CC2)cc1	-13	i	i	i	i	-8*
CCN(CC)Cc1ccccc1CNC(=O)c1cccc(S(=O)(=O)Nc2ccc3c(c2)OCO3)c1	/	/	/	/	-9.3*	/
O=C(Nc1cccc(NC(=O)c2cccs2)c1)c1ccco1	-13	i	-6.6*	i	i	-0.56
COC(=O)c1cc2sccc2n1Cc1ccc(C)cc1	-10	i	-8*	i	i	-0.02
O=C(O)C1(c2ccccc2)CCN(S(=O)(=O)c2cccs2)CC1	5.2*	i	i	i	i	1.9
CN1C(=O)/C(=C\c2ccc(N(C)C)cc2)OC1=S	-17	11*	i	i	i	-0.96
CCc1nnc(NC(=O)c2cc(S(=O)(=O)N3CCN(c4ccccc4)CC3)ccc2Cl)s1	-1	i	i	i	i	-0.36
CC(CCN1C(Nc2ccccc2)=NC[C@@H]1Cc1ccccc1)c1ccccc1 (stereo partly drawn)	-12	i	i	i	i	-7.2*
S=c1[nH]cc(Cc2ccccc2)s1	4	i	i	i	i	0.04
NC(=O)C1CCN(C(=O)CSc2nc3ccccc3s2)CC1	5.6*	i	i	i	i	0.13
SMILES	hERG rescue	KCNQ1 inh	KCNK9 inh	KCNQ1 pot	KCNK3 inh	Kir21 block
Cc1ccccc1N1CCN(Cc2cccc(C(=O)O)c2)CC1	-6	i	i	i	i	-0.44
CCC(Sc1ncccc1C(=O)Oc1cccc([N+](=O)[O-])c1)C(=O)Nc1ccccc1OC (stereo not drawn)	-8	i	-7.9*	i	i	-0.98
CCc1ccc(CN(C)CC(O)COc2cccc3ccccc23)cc1 (stereo not drawn)	-15	i	i	i	i	-16*
O=C(CCc1ccc(S(=O)(=O)N2CCOCC2)cc1)OCC(=O)c1ccccc1F	/	/	/	/	i	/
CN(C)CCCN(C(=O)c1ccc2c(c1)OCCO2)c1nc2cc3c(cc2s1)OCO3	-8	i	i	i	i	-3.7
Cc1ccc(C(C)C)c(OCCCN(C)Cc2ccccc2)c1	-16	i	i	i	i	-11*
COc1ccc(-n2sc3c(c2=S)-c2cc(OC)ccc2NC3(C)C)cc1	-9	i	i	i	i	0.23
CCOC(=O)Cc1csc(SCC(=O)Nc2cc(Cl)ccc2Oc2ccccc2)n1	-11	11*	i	i	i	-3.3
Oc1cccc2c(NC(=S)Nc3ccc(SC(F)F)cc3)cccc12	-11	11*	i	i	i	0.3
O=C(O)c1ccccc1NC(=O)C(c1ccccc1)c1ccccc1	-5	i	i	i	i	0.87
CN1CCN(CCCc2c3c(cc4c2CCC4)CCC3)CC1	-8	i	i	i	i	-4.4*
CCN(Cc1ccccc1)C(=O)CSc1nc(C)cc(C)c1C#N	-11	i	i	i	i	-4.7*
CCCC(=O)Nc1sc2c(c1C(=O)OCC)CC(C)(C)OC2	-14	i	i	i	i	-0.55
O=S(=O)(Nc1cccc(S(=O)(=O)N2CCOCC2)c1)c1cccs1	-6	i	i	i	i	0.08
CC(C)(C)c1ccc(C(=O)NC(=S)NNC(=O)c2cccs2)cc1	-9	i	i	12*	i	0.83
Cc1ccc(OCC(=O)Nc2ccccc2N2CCOCC2)c(C)c1	-4	i	i	i	i	-8.9*
O=C(O)COn1c(-c2ccc(Cl)cc2)nc2ccc(Cl)cc21	-11	i	i	i	i	-0.12
CC(CC(=O)Nc1cccc(F)c1)S(=O)(=O)c1ccc2c(c1)NC(=O)CO2 (stereo not drawn)	-8	i	i	i	i	-1.6
Cc1ccc(N=Cc2c(O)n(-c3cc(Cl)ccc3N3CCOCC3)c(=O)c3ccccc23)cc1C	-9	10*	i	i	i	-0.53
Cc1ccc(S(=O)(=O)N(C)C)cc1NC(=O)CN1C(=O)NC(Cc2ccccc2)C1=O (stereo not drawn)	-5	i	i	i	i	-0.15
COc1cc(/C=N/Nc2cccc(C)c2)ccc1OC(=O)c1ccco1	-10	i	i	i	i	0.48
CN1CCN(c2nc(-c3cccs3)nc3ccccc23)CC1	-12	i	i	i	i	0.45
